Experiment [1] is described as follows: Selectivity index defined as mean of EC50 value for FM3A cells/mean of EC50 value for Plasmodium falciparum was determined. The class given is functional. The method, boiled down: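 Index is the mean EC50 in FM3A mouse mammary tumor cells (the host-cell model) divided by the mean EC50 against chloroquine-sensitive P. falciparum FCR-3.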
In experiment [2] the test system is FM3A. Nature of the experiment: Cytotoxicity of compound was tested against mouse mammary tumor FM3A cells. The experiment is classed as functional, cell-based.
In experiment [3] the test system is Mus musculus. Put plainly: Antimalarial potency was evaluated by the increase of life span of mice (Mus musculus) at 1 mg/kg. The experiment is classed as functional. The method, boiled down: (§1)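 Mice infected with P. berghei were treated daily in a 4-day suppressive test, with the dose as given in each line. Increase of life span = (T/C − 1) × 100%, where T and C are the mean survival days of the treated and control groups.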

Experiment [4] has as its system Mus musculus. Nature of the experiment: In Vivo antimalarial activity of compound was tested in Plasmodium berghei infected mice (Mus musculus). The class given is functional. The method, boiled down: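 Four-day suppressive test in P. berghei-infected mice, dosed daily at up to 3.0 mg/kg per day. Parasitemia is the number of infected erythrocytes over total erythrocytes. Survival is scored as increase of life span: ILS = (T/C − 1) × 100%, using mean survival days of the treated (T) and control (C) groups.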

The subject of experiment [5] is Plasmodium falciparum. Put plainly: In vitro antimalarial activity against Plasmodium falciparum. The experiment is classed as functional, organism-based. The method, boiled down: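 Chloroquine-sensitive P. falciparum, FCR-3 strain, grown in vitro; potency is reported as EC50.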
For experiment [6], the system named is Mus musculus. Put plainly: Antimalarial potency was evaluated by the increase of life span of mice (Mus musculus) at 3 mg/kg. The class given is functional. The method, boiled down:
as §1

The record followed here is ChEMBL document CHEMBL1145969, “New semisynthetic quassinoids with in vivo antimalarial activity” (J Med Chem, 2003).

Bounds are passed on as bounds.

What is called EC50 is the midpoint of the concentration-response curve. The low end stands for an effect from little substance, the high end for a need for much substance. As usually defined, the ILS is how much longer treated animals lived than controls. A higher ILS goes with much gain in survival. What is called ED50 is the dose at which the effect has come halfway, by size or by number of responders. The low end stands for greater potency, the high end for weaker potency. Regarding `COC(=O)[C@@]12OC[C@]34[C@H]([C@@H](O)[C@@H]1O)[C@@]1(C)CC(=O)C(OC(C)=O)=C(C)[C@@H]1C[C@H]3OC(=O)[C@H](OC(C)=O)[C@@H]24`, the Selectivity index in experiment [1] worked out at 410. The concentration giving a half-maximal response (EC50) in experiment [2] stood at 16 µM. Further, the increase in lifespan (ILS) at 1 mg/kg in experiment [3] amounted to 49%. For the same compound, in experiment [4], the ED50 was 0.46 mg/kg and the ED90 came out at 0.98 mg/kg.
Compound `COC(=O)O[C@H]1C(=O)O[C@@H]2C[C@H]3C(C)=C(O)C(=O)C[C@]3(C)[C@H]3[C@@H](O)[C@H](O)[C@@]4(C(=O)OC)OC[C@]32[C@@H]14` yielded a Selectivity index in experiment [1] of 164. The results for the half-maximal effective concentration (EC50) in experiment [2] and in experiment [5] were 8.7 µM and 0.053 µM, respectively.
The corresponding values for `CCCOC(=O)OC1=C(C)[C@@H]2C[C@H]3OC(=O)[C@H](OC(=O)OCCC)[C@H]4[C@]5(C(=O)OC)OC[C@]34[C@H]([C@@H](O)[C@@H]5O)[C@@]2(C)CC1=O` are 66, 6.6 µM and 0.1 µM.
On to `COC(=O)[C@@]12OC[C@]34[C@H]([C@@H](O)[C@@H]1O)[C@@]1(C)CC(=O)C(OC(=O)OC(C)C)=C(C)[C@@H]1C[C@H]3OC(=O)[C@H](OC(=O)OC(C)C)[C@@H]24`, for which, in experiment [6], the increase in life span (ILS) at 3 mg/kg was 86%. The Selectivity index in experiment [1] stood at 138. In experiment [2], this compound had an EC50 of 11 µM. Also, the EC50 in experiment [5] amounted to 0.08 µM. Further, in experiment [4], it took a dose of 1.4 mg/kg to reach the 50% effect level (ED50) and the ED90 is > 3 mg/kg.
For the compound `COC(=O)OC1=C(C)[C@@H]2C[C@H]3OC(=O)[C@H](OC(=O)OC)[C@H]4[C@]5(C(=O)OC)OC[C@]34[C@H]([C@@H](O)[C@@H]5O)[C@@]2(C)CC1=O`, in experiment [6], the ILS at 3 mg/kg was 196%. Further, in experiment [1], the Selectivity index is reported as >700. Further, the concentration giving a half-maximal response (EC50) was > 63 µM in experiment [2] and 0.09 µM in experiment [5]. In experiment [4], this compound displayed an ED50 of 1.3 mg/kg. The compound also showed an ED90 in experiment [4] of 3 mg/kg.
On to `COC(=O)[C@@]12OC[C@]34[C@H]([C@@H](O)[C@@H]1O)[C@@]1(C)CC(=O)C(OC(C)=O)=C(C)[C@@H]1C[C@H]3OC(=O)[C@H](O)[C@@H]24`, for which the Selectivity index in experiment [1] is >36. Moreover, the EC50 is > 32 µM in experiment [2] and 0.88 µM in experiment [5].
In experiment [1], `CCCCOC(=O)OC1=C(C)[C@@H]2C[C@H]3OC(=O)[C@H](OC(=O)OCCCC)[C@H]4[C@]5(C(=O)OC)OC[C@]34[C@H]([C@@H](O)[C@@H]5O)[C@@]2(C)CC1=O` registered a Selectivity index of 50. The 50% effective concentration (EC50) in experiment [2] stood at 0.7 µM; in experiment [5], 0.014 µM.
Consider `CCOC(=O)OC1=C(C)[C@@H]2C[C@H]3OC(=O)[C@H](OC(=O)OCC)[C@H]4[C@]5(C(=O)OC)OC[C@]34[C@H]([C@@H](O)[C@@H]5O)[C@@]2(C)CC1=O`, for which the increase in life span (ILS) at 3 mg/kg in experiment [6] was found to be 182%. The compound also came in with a Selectivity index in experiment [1] of 563. Besides, the EC50 in experiment [2] was determined as 36 µM; in experiment [5] it was 0.064 µM. Also, in experiment [4], the median effective dose (ED50) amounted to 0.49 mg/kg. For the same compound, the ED90 in experiment [4] was 1.9 mg/kg.
Take `COC(=O)[C@@]12OC[C@]34[C@H]([C@@H](O)[C@@H]1O)[C@@]1(C)CC(=O)C(O)=C(C)[C@@H]1C[C@H]3OC(=O)[C@H](OC(C)=O)[C@@H]24` [BRUCEINE B]: the Selectivity index in experiment [1] was 333. This compound had an EC50 in experiment [2] of 8 µM.
For `COC(=O)[C@@]12OC[C@]34[C@H]([C@@H](O)[C@@H]1O)[C@@]1(C)CC(=O)C(O)=C(C)[C@@H]1C[C@H]3OC(=O)[C@H](O)[C@@H]24` [BRUCEOLIDE], the 50% effect level in experiment [4] (ED50) was put at a dose of 1.1 mg/kg.
Turning to `CCN(CC)CCCC(C)Nc1ccnc2cc(Cl)ccc12` (stereo not drawn) [CHLOROQUINE], the increase in lifespan (ILS) at 3 mg/kg in experiment [6] turned out to be 15%. In experiment [1], the Selectivity index came out at 1780. The compound further had an EC50 in experiment [2] of 32 µM. In experiment [4], this compound yielded an ED50 of 2 mg/kg and an ED90 of 3.3 mg/kg.
